In the RNAGym collection of RNA variant scans (doi:10.1126/science.aae0568):
This sample holds only a part of the variants without activity.

B1: tRNA (parent)
chain: GUUCCGUUGGCGUAAUGGUAACGCGUCUCCCUCCUAAGGAGAAGACUGCGGGUUCGAGUCCCGUACGGAACG

Variants of: B1
Test: yeast fitness relative to wild type (ratio to wild type); higher = fitter; tRNA-Arg(CCU), competitive growth, 37 C, YPD
In short: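 Gene amplicons from the start population and from each of six end populations were read by 100-nucleotide paired-end sequencing. Those end populations came from pooled Saccharomyces cerevisiae strains carrying tRNA-Arg(CCU) gene variants at the native locus, competed in YPD at 37°C for 24 hours. Fitness relative to wild type was worked out from changes in genotype frequencies. Genotypes needed ≥ 100 starting reads, and estimates < 0.5 were set to 0.5.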

Variant | yeast fitness
A43G A65G | 1.08
A43G A65U | 0.899
A42U G50A G63C G67A | ≤ 0.5
A42U C66A | 0.702
A42U G58C U59A C60U | 0.659
A43U C46A G63A | 0.689
A42G A45C G48C C66U | ≤ 0.5
A42U A45U C46U C66A | ≤ 0.5
A43C A57U C62G | 0.571
A42C U59C | 0.901
A42G U59G U64C C66G | ≤ 0.5
A43C G51A | 0.809
A43C G51C | 0.587
A43G A45U C46U A70U | ≤ 0.5
A42G C62U G68A | 0.79
A42U U59G | 0.75
A42U U59A | 0.668
A42U U59C | 1.01
A43G U47G C55G | 0.636
A43C A57U G63A | 0.556
A43G G52C | 0.643
A43U C46A G48C | 0.631
A42U U53G A70U | ≤ 0.5
A42U U53A | 0.565

Variant | yeast fitness
A43G G67U | 0.85
A43G G67A | 0.864
A43G A45U A69U | 0.771
A42U C55A A65C | 0.538
A43U C60A | 0.59
A42G C61G C66A | ≤ 0.5
A43G C49U A69C | 0.6
A43G A45C | 0.901
A43G A45U | 1.01
A43G A45G | 0.745
A43G U59A | 0.797
A42U A43C C49A | ≤ 0.5
A43C G63C G67A | ≤ 0.5
A42U G50A C60G U64C | ≤ 0.5
A42G G68A | 0.728
A42G G68U | 0.834
A42U A43U A57G A70U | 0.574
A42G C49U A70U | 0.711
A42U A45C A70C | 0.721
A42G C66G G67C | ≤ 0.5
A42G G50C A69C | ≤ 0.5
A42U A57U C62U | 0.529
A43G C46U C60G G68U | 0.567
A42U A65U | 0.741

Variant | yeast fitness
A42U A65G | 1.01
A42G C61A G67A | ≤ 0.5
A43U C55A C66U | 0.6
A42G G58C | 0.906
A43C C49U C55G C61U | 0.556
A42U A45C A69C | 0.67
A42G G52C C66U G68A | ≤ 0.5
A43C C46U G63C C66U | 0.581
A43G C66U G68A | 0.585
A42U A45U A69C | 0.656
A42U A57U G58C | 0.542
A42G G63C | 0.69
A43G G51C A69U | ≤ 0.5
A43C C49U C66U | 0.718
A42G C66U | 0.814
A42G C66G | 0.808
A43U G48A G56C A57U | 0.693
A42U U47G A57C C61A | ≤ 0.5
A43G C49A | 0.574
A43G C49G | 0.732
A43C U47C | 1.07
A43C G48A | 1.06
A42G G67C A70C | ≤ 0.5
A42G A70C | 0.853

Variant | yeast fitness
A42G A70G | 0.693
A42U A45C | 1.17
A43U C55A G68C A69U | ≤ 0.5
A43U C55U C66U | 0.619
A42U A65G A69C | 0.595
A42G U47A C66U | 0.567
A42G A45U C66U | 0.684
A42G G51U A57U G67A | ≤ 0.5
A43U C49G | 0.727
A42G G52C A65U | ≤ 0.5
A43U A57G | 1.01
A43U A57U | 0.761
A43U G48C | 0.922
A43G U53A U54C | ≤ 0.5
A43C G50A | 0.803
A43C G50C | 0.593
A42C U47G C49U | ≤ 0.5
A42G C49U C66A | ≤ 0.5
A42C G63A | 0.818
A42C G63U | 0.72
A43G C46U A70G | 1.04
A43C A57C A70U | 0.53
A42G A43C A70U | 0.745
A42G G56A G63C | 0.51

Variant | yeast fitness
A43U A69C A70C | 0.601
A43U A65C G68U | 0.527
A43U C60G U64A | 0.679
A43G U53A | 0.657
A42C U47C | 1.09
A43U A69G | 0.886
A43U A69C | 0.986
A42G G56C | 0.595
A43G C60U C62U G67A A70C | 0.576
A42U G56A | 1.02
A43G G52C U53C G63C | 0.604
A43G A57U | 0.623
A42G A43U G44C A65C | ≤ 0.5
A42G U54C A65U | ≤ 0.5
A43C C55U G67C | 0.556
A43G A57C G58A A65U | ≤ 0.5
A43G C61G C62U | ≤ 0.5
A42U G44C U53C | ≤ 0.5
A42U G44A G51A | 0.669
A42G A43U U47G C61G G67A | ≤ 0.5
A42U C62U A70C | 0.594
A43C A57C | 0.681
A43C A57G | 0.744
A42G A43G | 0.766

Variant | yeast fitness
A42U U54A G58A | ≤ 0.5
A43G G58A C61G | ≤ 0.5
A43G G51A G58A | 0.58
A43G A45U G48A | 0.658
A42G A43G A45U | 0.722
A42G U47A C55U A57C | 0.631
A43G G48A G50A G51A C62U | ≤ 0.5
A43U C46U C49U | 0.731
A43G C46G U53C G56C | ≤ 0.5
A42U U54C | 0.897
A42U U54G | 0.605
A43U C46U | 0.952
A42G G52C C62A | ≤ 0.5
A43C G52C | 0.74
A42U U64C | 1.05
A42G G67A | 0.747
A42G G67C | 0.947
A42U A57G C62A U64G C66G | ≤ 0.5
A42C G67C A70U | 0.505
A43G C55G | 0.684
A43U A45C G67C | ≤ 0.5
A42U C61A C62A G63A | 0.748
A42G G44A | 0.962
A43C A45G G67A | 0.659

Variant | yeast fitness
A42U A43C U64C G68C | ≤ 0.5
A43C C66G | 0.603
A43C C66A | 0.699
A42G G51A A57C U59C C60U | ≤ 0.5
A42G A45G C46U | 0.726
A43U C49A C66U A70U | 0.529
A42U U47A U53A | 0.727
A42U U47A G51A | ≤ 0.5
A43U C61G C62A | 0.581
A42U A65C G67U | ≤ 0.5
A42C G68C A69U | ≤ 0.5
A42G A45G A65U | 0.635
A42U C60U | 0.769
A42U C60G | 0.579
A43C C49U C62G | 0.561
A43G G51A | 0.853
A43U C62U G63A | 0.823
A42U U47A | 0.789
A42U U47C | 0.939
A42U A57U C61G | ≤ 0.5
A43U A65C | 0.952
A43U A65U | 0.883
A43U C55G | 0.537
